Active and inactive are the calls of the source. The calls are words filed in the database; no cut-off is given here.
Tests used:
[1] = molecular target: T1, Ionotropic glutamate receptor NMDA 1/2D (Rattus norvegicus) (UniProt P35439+Q62645); assay: Agonist activity at rat GluN1/GluN2D NMDA receptor expressed in Xenopus oocytes assessed as maximal relative efficacy measured at 30 uM after 4 days in presence of L-glutamte by two-electrode voltage-clamp recording assay relative to glycine; format: cell-based; settings: Oocyte, time 4.0 day
Procedure, shortened: (§1)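 Xenopus oocytes were injected with rat GluN1 and GluN2C or GluN2D cRNA (1:2) and recorded by TEVC 2–4 days later at −40 mV, room temperature, pH 7.4 HEPES/NaCl/BaCl2 saline. Concentration-response with 300 μM L-Glu present. […] NR means <5% response at the concentration given. DMSO ≤0.5%. 3–14 oocytes.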

[2] = molecular target: Glutamate NMDA receptor; Grin1/Grin2c (Rattus norvegicus) (UniProt P35439+Q00961); assay: Agonist activity at rat GluN1/GluN2C NMDA receptor expressed in Xenopus oocytes assessed as maximal relative efficacy measured after 4 days in presence of L-glutamte by two-electrode voltage-clamp recording assay relative to glycine; format: cell-based; settings: Oocyte, time 4.0 day; procedure, shortened: as §1
[3] = molecular target: T2, Glutamate NMDA receptor; Grin1/Grin2b (Rattus norvegicus) (UniProt P35439+Q00960); assay: Agonist activity at rat GluN1/GluN2B NMDA receptor expressed in Xenopus oocytes assessed as maximal relative efficacy measured at 30 uM after 4 days in presence of L-glutamte by two-electrode voltage-clamp recording assay relative to glycine; format: cell-based; settings: Oocyte, time 4.0 day
Procedure, shortened: (§2)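 Rat GluN1 plus GluN2A or GluN2B cRNA (1:2) in Xenopus oocytes. TEVC at −40 mV, room temperature, 2–4 days post-injection. Bath: 90 mM NaCl, 1 mM KCl, 10 mM HEPES, 0.5 mM BaCl2, 0.01 mM EDTA, pH 7.4. Oocytes were BAPTA-injected before recording. Agonist applied with 300 μM L-Glu throughout. […] NR means <5% response at the stated concentration. 3–14 oocytes.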

[4] = molecular target: T3, Glutamate NMDA receptor; Grin1/Grin2a (Rattus norvegicus) (UniProt P35439+Q00959); assay: Agonist activity at rat GluN1/GluN2A NMDA receptor expressed in Xenopus oocytes assessed as maximal relative efficacy measured at 30 uM after 4 days in presence of L-glutamte by two-electrode voltage-clamp recording assay relative to glycine; format: cell-based; settings: Oocyte, time 4.0 day; procedure, shortened: as §2
[5] = molecular target: Glutamate NMDA receptor; Grin1/Grin2c (Rattus norvegicus, UniProt P35439+Q00961); assay: Agonist activity at rat GluN1/GluN2C NMDA receptor expressed in Xenopus oocytes measured after 4 days in presence of L-glutamte by two-electrode voltage-clamp recording assay; format: cell-based, Oocyte
Procedure, shortened: (§3)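 Xenopus oocytes were injected with rat GluN1 and GluN2C or GluN2D cRNA (1:2) and recorded by TEVC 2–4 days later at −40 mV, room temperature, pH 7.4 HEPES/NaCl/BaCl2 saline. Concentration-response with 300 μM L-Glu present. NR means <5% response at the concentration given. DMSO ≤0.5%. 3–14 oocytes.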

[6] = molecular target: T2, Glutamate NMDA receptor; Grin1/Grin2b (Rattus norvegicus); assay: Agonist activity at rat GluN1/GluN2B NMDA receptor expressed in Xenopus oocytes assessed as maximal relative efficacy measured at 300 uM after 4 days in presence of L-glutamte by two-electrode voltage-clamp recording assay relative to glycine; format: cell-based; settings: Oocyte, time 4.0 day; procedure, shortened: as §2
[7] = molecular target: T2, Glutamate NMDA receptor; Grin1/Grin2b (Rattus norvegicus); assay: Agonist activity at rat GluN1/GluN2B NMDA receptor expressed in Xenopus oocytes assessed as maximal relative efficacy measured at 100 uM after 4 days in presence of L-glutamte by two-electrode voltage-clamp recording assay relative to glycine; format: cell-based; settings: Oocyte, time 4.0 day; procedure, shortened: as §2
[8] = molecular target: Glutamate NMDA receptor; Grin1/Grin2a (Rattus norvegicus, UniProt P35439+Q00959); assay: Agonist activity at rat GluN1/GluN2A NMDA receptor expressed in Xenopus oocytes measured after 4 days in presence of L-glutamte by two-electrode voltage-clamp recording assay; format: cell-based, Oocyte
Procedure, shortened: (§4)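 Rat GluN1 plus GluN2A or GluN2B cRNA (1:2) in Xenopus oocytes. TEVC at −40 mV, room temperature, 2–4 days post-injection. Bath: 90 mM NaCl, 1 mM KCl, 10 mM HEPES, 0.5 mM BaCl2, 0.01 mM EDTA, pH 7.4. Oocytes were BAPTA-injected before recording. Agonist applied with 300 μM L-Glu throughout. NR means <5% response at the stated concentration. 3–14 oocytes.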

[9] = molecular target: T1, Ionotropic glutamate receptor NMDA 1/2D (Rattus norvegicus); assay: Agonist activity at rat GluN1/GluN2D NMDA receptor expressed in Xenopus oocytes assessed as maximal relative efficacy measured after 4 days in presence of L-glutamte by two-electrode voltage-clamp recording assay relative to glycine; format: cell-based; settings: Oocyte, time 4.0 day; procedure, shortened: as §1
[10] = molecular target: Ionotropic glutamate receptor NMDA 1/2D (Rattus norvegicus, UniProt P35439+Q62645); assay: Agonist activity at rat GluN1/GluN2D NMDA receptor expressed in Xenopus oocytes measured after 4 days in presence of L-glutamte by two-electrode voltage-clamp recording assay; format: cell-based, Oocyte; procedure, shortened: as §3
[11] = molecular target: T3, Glutamate NMDA receptor; Grin1/Grin2a (Rattus norvegicus); assay: Agonist activity at rat GluN1/GluN2A NMDA receptor expressed in Xenopus oocytes assessed as maximal relative efficacy measured after 4 days in presence of L-glutamte by two-electrode voltage-clamp recording assay relative to glycine; format: cell-based; settings: Oocyte, time 4.0 day; procedure, shortened: as §2
[12] = molecular target: T1, Ionotropic glutamate receptor NMDA 1/2D (Rattus norvegicus); assay: Agonist activity at rat GluN1/GluN2D NMDA receptor expressed in Xenopus oocytes assessed as maximal relative efficacy measured at 300 uM after 4 days in presence of L-glutamte by two-electrode voltage-clamp recording assay relative to glycine; format: cell-based; settings: Oocyte, time 4.0 day; procedure, shortened: as §1
[13] = molecular target: T1, Ionotropic glutamate receptor NMDA 1/2D (Rattus norvegicus); assay: Agonist activity at rat GluN1/GluN2D NMDA receptor expressed in Xenopus oocytes assessed as maximal relative efficacy measured at 100 uM after 4 days in presence of L-glutamte by two-electrode voltage-clamp recording assay relative to glycine; format: cell-based; settings: Oocyte, time 4.0 day; procedure, shortened: as §1
[14] = molecular target: T2, Glutamate NMDA receptor; Grin1/Grin2b (Rattus norvegicus); assay: Agonist activity at rat GluN1/GluN2B NMDA receptor expressed in Xenopus oocytes assessed as maximal relative efficacy measured at 10 uM after 4 days in presence of L-glutamte by two-electrode voltage-clamp recording assay relative to glycine; format: cell-based; settings: Oocyte, time 4.0 day; procedure, shortened: as §2
[15] = molecular target: T3, Glutamate NMDA receptor; Grin1/Grin2a (Rattus norvegicus); assay: Agonist activity at rat GluN1/GluN2A NMDA receptor expressed in Xenopus oocytes assessed as maximal relative efficacy measured at 300 uM after 4 days in presence of L-glutamte by two-electrode voltage-clamp recording assay relative to glycine; format: cell-based; settings: Oocyte, time 4.0 day; procedure, shortened: as §2
[16] = molecular target: Glutamate NMDA receptor; Grin1/Grin2b (Rattus norvegicus, UniProt P35439+Q00960); assay: Agonist activity at rat GluN1/GluN2B NMDA receptor expressed in Xenopus oocytes measured after 4 days in presence of L-glutamte by two-electrode voltage-clamp recording assay; format: cell-based, Oocyte; procedure, shortened: as §4
[17] = tested on: Oocyte; assay: Agonist activity at mutant GluN1 F484A/T518 mutant//GluN3A NMDA receptor (unknown origin) expressed in Xenopus oocytes measured after 4 days in presence of glycine by two-electrode voltage-clamp recording assay; format: cell-based; settings: Homo sapiens, time 4.0 day
[18] = Binding affinity at recombinant GluN1a/GluN2B NMDA receptor (unknown origin) expressed in Xenopus oocytes measured after 4 days in presence of L-glutamte by two-electrode voltage-clamp recording assay; format: cell-based, Homo sapiens; settings: oocyte
[19] = tested on: Oocyte; assay: Agonist activity at recombinant GluN1a/GluN2B NMDA receptor (unknown origin) expressed in Xenopus oocytes assessed as inhibition of glycine-induced activation of current measured at 10 uM after 4 days in presence of L-glutamte by two-electrode voltage-clamp recording assay; format: cell-based; settings: Homo sapiens, filed as agonist, time 4.0 day
Procedure, shortened: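 Oocytes expressing GluN1/2B were BAPTA-injected and held under two-electrode voltage clamp in continuous 300 μM L-Glu. […] Values are mean ± SEM from 12 oocytes.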

[20] = tested on: Oocyte; assay: Agonist activity at mutant GluN1 F484A/T518 mutant//GluN3B NMDA receptor (unknown origin) expressed in Xenopus oocytes measured after 4 days in presence of glycine by two-electrode voltage-clamp recording assay; format: cell-based; settings: Homo sapiens, time 4.0 day

| SMILES | Rmax [2] [%] | EC50 [5] [µM] | Rmax [6] [%] | Rmax [7] [%] | Rmax ([2]; filed as agonist) [%] | EC50 [8] [µM] | Rmax [9] [%] | EC50 [10] [µM] | Rmax [11] [%] | further results |
| --- | --- | --- | --- | --- | --- | --- | --- | --- | --- | --- |
| N[C@H](CNC(=O)c1ccc(-c2ccccc2/C=C/c2ccccc2)o1)C(=O)O | 16 | 5.8 |  |  |  |  |  |  |  | Rmax [1]: < 5%; Rmax [3]: < 5%; Rmax [4]: < 5% |
| N[C@H](CNC(=O)c1ccc(-c2cccc3c2OCCO3)o1)C(=O)O | 17 | 3.9 | < 5 |  |  |  |  |  |  |  |
| N[C@H](CNC(=O)c1ccc(-c2ccccc2/C=C/c2cccc(F)c2)o1)C(=O)O | 22 | 0.75 |  | < 5 |  |  |  |  |  |  |
| N[C@H](CNC(=O)c1ccc(-c2cccc3ccccc23)o1)C(=O)O |  | 0.11 | < 5 |  | 53 | 0.18 | 12 | 0.23 | 29 |  |
| N[C@H](CNC(=O)c1ccc(-c2ccccc2Cl)o1)C(=O)O |  | 0.12 | < 5 |  | 70 | 0.26 | 11 | 0.27 | 38 |  |
| CN(C)S(=O)(=O)c1ccccc1-c1ccc(C(=O)NC[C@@H](N)C(=O)O)o1 |  | 4.8 | < 5 |  | 119 | 10 |  |  | 22 | Rmax [12]: < 5% |
| COc1ccc(-c2ccc(C(=O)NC[C@@H](N)C(=O)O)o2)cc1 | 26 | 1.3 |  | < 5 |  |  |  |  |  | Rmax [13]: < 5% |
| N[C@H](CNC(=O)c1ccc(-c2ccc(Cl)c(Cl)c2)o1)C(=O)O |  | 4.2 | < 5 |  | 74 | 23 | 24 | 31 | 20 |  |
| N[C@H](CNC(=O)c1ccc(-c2ccccc2C(F)(F)F)o1)C(=O)O | 36 | 0.04 |  | < 5 |  | 0.13 |  |  | 24 | Rmax [13]: < 5% |
| N[C@H](CNC(=O)c1ccc(-c2cccc(Cl)c2)o1)C(=O)O |  | 1.3 | < 5 |  | 68 | 4.9 | 38 | 5 | 27 |  |
| N[C@H](CNC(=O)c1ccc(-c2ccccc2)o1)C(=O)O |  | 2.9 | < 5 |  | 77 | 4.8 | 16 | 4.3 | 22 |  |
| N[C@H](CNC(=O)c1ccc(-c2cccc(C(F)(F)F)c2)o1)C(=O)O | 36 | 1.8 | < 5 |  |  | 6.6 | 35 | 7.7 | 17 |  |
| Cc1ccccc1-c1ccc(C(=O)NC[C@@H](N)C(=O)O)o1 |  | 0.14 |  |  | 103 | 0.22 | 17 | 0.26 |  | Rmax [14]: < 5%; Rmax ([11]; filed as agonist): 58% |
| N[C@H](CNC(=O)c1ccc(-c2ccccc2OCc2ccccc2)o1)C(=O)O |  | 4 | < 5 |  | 157 |  |  |  |  | Rmax [15]: < 5% |
| COCc1ccccc1-c1ccc(C(=O)NC[C@@H](N)C(=O)O)o1 |  | 1.6 | < 5 |  | 114 | 3.1 | 11 | 3.2 | 32 |  |
| N[C@H](CNC(=O)c1ccc(-c2ccccc2Br)o1)C(=O)O |  | 0.036 |  | < 5 | 49 | 0.053 | 9 | 0.08 | 34 |  |
| N[C@H](CNC(=O)c1ccc(-c2ccc(Cl)cc2)o1)C(=O)O |  | 1.7 |  | < 5 | 44 | 4.3 |  |  | 14 | Rmax [13]: < 5% |
| N[C@H](CNC(=O)c1ccc(-c2ccc(Cl)cc2[N+](=O)[O-])o1)C(=O)O | 28 | 0.074 |  | < 5 |  |  |  |  |  | IC50 [16]: 10 µM; inhibition [17]: inactive; Ki [18]: 0.1 µM; Rmax [13]: < 5%; inhibition [19]: 57%; inhibition [20]: inactive |
